# Published values pooled from the literature.
# Compare with care: the assays were run in different laboratories.
# folP: Dihydropteroate synthase (folP, Bacteria, UniProt P0AC13)
# NR4A1: Nuclear receptor subfamily 4immunitygroup A member 1 (NR4A1, Homo sapiens, UniProt P22736)
# KEAP1: Kelch-like ECH-associated protein 1 (KEAP1, Homo sapiens, UniProt Q14145)
Compound,target,effect on,action,technique,time,quantity,value
CC(=O)OCc1nn(C)c2nc(N)[nH]c(=O)c2c1=O,folP,binding,,SPR,,Kd,0.0148 µM
CN(Cc1cnc2nc(N)nc(N)c2n1)c1ccc(C(=O)N[C@@H](CCC(=O)O)C(=O)O)cc1,"Solute carrier organic anion transporter family member 1B3 (SLCO1B3, Homo sapiens, UniProt Q9NPD5, M233I)",transporter uptake,inhibitor,radiometric,2 min,IC50,> 100 µM
CCCCCCCCC(=O)c1cc(O)c(O)c(O)c1,NR4A1,binding,,ITC,,Kd,3.7 µM
CCOC(=O)C(C)c1n[nH]c2nc(N)[nH]c(=O)c2c1=O (centres unmarked),folP,binding,,SPR,,Kd,0.199 µM
C=CS(=O)(=O)c1ccc(Nc2nc(OCC3CCCCC3)c3nc[nH]c3n2)cc1,KEAP1,binding,,SPR,,Kd,0.2 µM
COc1cccc2c(Nc3ccc4[nH]c(C(=O)N/N=C/c5ccc(SC)cc5)cc4c3)cc(C)nc12,NR4A1,binding,,ITC,,Kd,2.3 µM
O=C(O)/C=C/c1ccc(O)c(O)c1,KEAP1,binding,,SPR,,Kd,4.9 µM
N=C(N)NCCCC(=O)O,"Alkaline phosphatase, tissue-nonspecific isozyme (ALPL, Homo sapiens, UniProt P05186)",binding,,ITC,,Kd,2 µM
NC(=O)c1ncn([C@@H]2O[C@H](CO)[C@@H](O)[C@H]2O)n1,"5'-AMP-activated protein kinase catalytic subunit alpha-1 (PRKAA1, Homo sapiens, UniProt Q13131)",binding,,SPR,,Kd,6.75 µM
OC[C@H]1OC(O)[C@H](O)[C@@H](O)[C@@H]1O (some centres unmarked),"ATP-dependent RNA helicase DDX18 (Homo sapiens, UniProt Q9NVP1)",binding,,MST,,Kd,77.2 µM
COc1cccc2c1C(=O)c1c(O)c3c(c(O)c1C2=O)C[C@@](O)(C(=O)CO)C[C@@H]3O[C@H]1C[C@H](N)[C@H](O)[C@H](C)O1,"Solute carrier organic anion transporter family member 1B3 (SLCO1B3, Homo sapiens, UniProt Q9NPD5)",transporter uptake,inhibitor,radiometric,2 min,IC50,7.7 µM
